From PubChem BioAssay
Most compounds without a hit are left out; they make up all but 4.4% or so of the library.
MsrA act – bovine MsrA enzyme activators, primary screen, biochemical, absorbance, HTS; Methionine sulfoxide reductase A (Bos taurus); purified bovine MsrA, absorbance read-out; activation, % at 10.6 µM; 0.3% of 360,000 active; AID 602163, 2012; in the data active = activation above about 7.5%
Tb MetRS inh – T. brucei MetRS inhibitors, primary screen, biochemical, luminescence; methionyl-tRNA synthetase (Trypanosoma brucei brucei); inhibition, % at 11.9 µM; 0.4% of 360,000 active; purified T. brucei MetRS, ATP depletion, Kinase-Glo luminescence;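 active = inhibition above a per-plate cutoff of the control wells' mean inhibition plus 3 SD, cut at about 5.5% in these data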
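Measured by: Kinase-Glo luciferase luminescence reporting remaining unconsumed ATP. Material: purified T. brucei MetRS enzyme. Doses: 11.9 µM compound single dose, 0.9% DMSO. Medium: HEPES buffer containing pyrophosphatase, BSA, spermine, DTT. Times: 15 min preincubation, 2 h reaction, all 25 °C. Reagent: methionine, ATP and bulk E. coli tRNA.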
HTR2A ag – mouse Htr2a agonists via beta-arrestin recruitment, primary screen, cell-based, luminescence; activation, % at 7.6 µM; 0.66% of 360,000 active; CHO-K1 mHTR2A beta-arrestin complementation; percent of 30 µM serotonin response; 5-hydroxytryptamine receptor 2A (Mus musculus), P35363;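 active = activation above a run cutoff, the mean activation of all tested compounds plus 3 SD, cut at about 14% in these data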
AHR activator – AHR activators, primary screen, cell-based, luminescence, luciferase reporter, human | Aryl hydrocarbon receptor (Homo sapiens), P35869 | AHR-responsive luciferase reporter cells | activation, % at 5 µM | 2.5% of 320,000 active; in the data active = activation above about 47%
MsrA inhibitor – bovine MsrA enzyme inhibitors, primary screen, biochemical, absorbance, HTS; inhibition, % at 15.5 µM; 0.75% of 360,000 active; Methionine sulfoxide reductase A (Bos taurus); purified bovine MsrA, absorbance read-out; in the data active = inhibition above about 4.5%
AI-2 QS modul – Vibrio harveyi AI-2 quorum sensing modulators, primary screen, JMH597 strain, luminescence/OD600 ratio | Vibrio harveyi JMH597 AI-2 luminescence/OD600 ratio, 9 h; active compounds read low; strain lacks LuxN and CqsS sensors; 0 = neutral-control median | activity change, % at 7.5 µM | 0.4% of 300,000 active; in the data active = activity change below about -75%, passing the limit was not always enough;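 also: luminescence divided by OD600 gain over 9 h not by final OD600 alone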
AHR act cf – AHR activators, confirmation, cell-based, luminescence, luciferase reporter, human | shares compounds with AHR activator | human cells, AHR-responsive luciferase reporter | activation, % at 9 µM | 87% of 2,300 active | AID 2845, 2010; in the data active = activation above about 49%;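 also: HepG2 hepatoma cells carrying a DRE-driven firefly luciferase reporter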
PXR act counter – human PXR activators, counter-screen for AHR activator project, cell-based, luciferase luminescence; shares compounds with AHR activator; cell-based PXR reporter; activation, % at 11.6 µM; 88% of 2,300 active; AID 434939, 2010; in the data active = activation above about 11%;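 also: human hepatoma DPX-2 cells expressing full-length human PXR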
Target sequence (O75469 whole entry, looked up): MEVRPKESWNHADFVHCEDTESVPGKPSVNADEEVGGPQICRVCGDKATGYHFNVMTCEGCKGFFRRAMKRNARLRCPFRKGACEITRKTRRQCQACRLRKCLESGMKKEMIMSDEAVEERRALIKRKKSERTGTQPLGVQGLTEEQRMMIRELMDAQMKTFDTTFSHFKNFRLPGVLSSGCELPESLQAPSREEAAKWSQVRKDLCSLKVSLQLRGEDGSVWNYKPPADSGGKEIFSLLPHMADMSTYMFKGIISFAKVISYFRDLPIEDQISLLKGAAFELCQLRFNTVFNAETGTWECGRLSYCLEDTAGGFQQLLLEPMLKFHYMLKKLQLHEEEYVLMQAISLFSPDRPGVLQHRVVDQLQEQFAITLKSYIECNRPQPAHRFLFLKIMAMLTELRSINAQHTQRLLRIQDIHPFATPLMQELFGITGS
Large screens that a line does not name were inactive (follow-up assays come after a bar, where shown).

O=P(O)(Cc1ccccc1)c1ccccc1	none (no result: AHR activator, AI-2 QS modul)
COc1cc(C(=O)Nc2ccc(C(N)=O)cc2)c([N+](=O)[O-])cc1OC	none
COc1ccc(OC)c(S(=O)(=O)N2Cc3ccccc3CC2C(=O)Nc2nccs2)c1 (stereo not drawn)	AHR activator 84.2 | AHR act cf 59.8 | PXR act counter 135.4
CCOC(=O)c1oc2ccccc2c1NC(=O)c1cccc(OC)c1	none
Cc1cc(C)c2cc(C(=O)Nc3ccc(C)c(F)c3)[nH]c2c1	none (no result: AHR activator)
Cc1cc(-c2cc(NC=O)c3ncc(-c4cccc(C(=O)NCCN(C)C)c4)n3c2)cc(C)c1O	none (no result: AHR activator, AI-2 QS modul)
Cc1[nH]c2ccccc2c1/C=N/NC(=O)Cc1cccs1	AHR activator 100.1 | AHR act cf 72.1 | PXR act counter 37.6
Cc1[nH]c2ccccc2c1/C=C/c1nc2ccccc2c(=O)[nH]1	AHR activator 166.0 | AHR act cf 91.2 | PXR act counter 54.7
O=C(Nc1ccccc1C(=O)N/N=C/c1ccco1)c1ccccc1	AHR activator 127 | AHR act cf 151 | PXR act counter 18
CC(C)(C)C(=O)Cn1c(=N)n(Cc2ccccc2)c2ccccc21	none
COc1ccc(NC(=O)c2ccco2)cc1NC(=O)c1ccccc1F	AHR activator 87.1 | AHR act cf 94.7 | PXR act counter 11.6
S=C(N/N=C/c1ccccc1Cl)Nc1cccc(Cl)c1Cl	AHR activator 118.5 | AHR act cf 102.8 | PXR act counter 30.3
O=C(Nc1ccc(Cl)c(Cl)c1)c1ccccc1	AHR activator 102 (no result: AI-2 QS modul) | AHR act cf 122 | PXR act counter 12
Cc1cccn2c(=O)c(C=O)c(N3CCN(c4ccccc4)CC3)nc12	AHR activator 95.2 | AHR act cf 81.0 | PXR act counter 65.2
Cc1ccc(C(=O)N/N=C/c2ccc(-c3ccccc3[N+](=O)[O-])o2)cn1	AHR activator 93 | AHR act cf 109 | PXR act counter 16
Cc1ccc(S(=O)(=O)N2CCOCC2)cc1NC(=O)COC(=O)/C=C/c1ccc(F)cc1	none (no result: AI-2 QS modul)
N#CC(c1c(Cl)cccc1N1CCCCC1)N1CCCCC1 (stereo not drawn)	none (no result: MsrA act, Tb MetRS inh, HTR2A ag, AHR activator, AI-2 QS modul)
CCn1nc(C)c(CNC(=O)C2CCC(=O)N(Cc3ccc(Cl)cc3)C2)c1C (stereo not drawn)	none
Cc1cc(C)c(C)c(OCCn2ccnc2)c1	AHR activator 90.0 | AHR act cf 54.5 | PXR act counter 14.3
COc1ccc2c(c1)[C@@]1(OCCC=C[C@H]1C)C(=O)N2Cc1ccc(Br)cc1	none (no result: MsrA act, Tb MetRS inh, HTR2A ag, AHR activator, AI-2 QS modul)
Cc1nc(N2CCOCC2)c2oc3ccccc3c2n1	AHR activator 99.5 | AHR act cf 92.3 | PXR act counter 24.2
Cc1ccc(Nc2cc(C)nc3nc(C)nn23)cc1	AHR activator 124.4 | AHR act cf inactive | PXR act counter inactive
CC(=O)c1ccc(NC(=S)Nc2cccc3ccccc23)cc1	AHR activator 99 | AHR act cf inactive | PXR act counter 86
O=[N+]([O-])c1cc(Cl)ccc1Nc1ccccc1	none (no result: MsrA inhibitor)
COc1cccc(C(=O)CC(=O)C(=O)Nc2cc(Cl)c(OC)cc2OC)c1	none
O=C(c1ccc(CS(=O)c2cccc(Cl)c2)o1)N1CCN(c2ccccn2)CC1 (stereo not drawn)	none
CCOc1ccc(NC(=S)N2CCN(CCN3C(=O)c4cccc5cccc(c45)C3=O)CC2)cc1	AHR activator 88.5 | AHR act cf 107.5 | PXR act counter 55.1
CCn1nc(C)cc1-c1nnc(SCC(=O)Nc2ccccc2)n1CCCOC	none
Cn1c(SCC(=O)N/N=C/C=C/c2ccccc2[N+](=O)[O-])nc2ccccc21	AHR activator 117 | AHR act cf 56 | PXR act counter 75
c1ccc2nc3c(nc2c1)[nH]c1ccccc13	AHR activator 158 | AHR act cf 158 | PXR act counter 14
CCNS(=O)(=O)c1ccc(C(=O)OCc2cc(=O)oc3cc(OC)ccc23)cc1	none
CCOc1ccc(S(=O)(=O)NCCC(=O)NCC(c2ccco2)N2CCCCC2)cc1 (stereo not drawn)	none (no result: AI-2 QS modul)
O=C(NCc1ccc2c(c1)OCO2)c1ccc2c(c1)OCO2	none
O=C1C(c2cc(=O)c3ccccc3[nH]2)=C(O)c2ccccc21	AHR activator 167 | AHR act cf 191 | PXR act counter 25
COc1ccccc1NC(=O)Nc1nc(CC(=O)Nc2cccc(F)c2)cs1	none
COc1ccc(S(=O)(=O)N2CCCCC2c2cc(C(=O)Nc3ccc(OC)cc3C)no2)cc1 (stereo not drawn)	none (no result: AHR activator, AI-2 QS modul)
O=C(CC1NC(=O)NC1=O)Nc1ccc(Cl)cc1 (stereo not drawn)	none
CCC(=O)c1cn(CC(=O)Nc2ccccc2)c2ccccc12	none
CNC(=O)COc1ncnc2sccc12	none (no result: AHR activator, AI-2 QS modul)
Cc1cc(=O)[nH]c2c1cnn2Cc1ccccc1	none
C#CCN(C[C@H]1[C@H](OC(=O)NCc2ccccc2F)[C@H](OC(=O)NCc2ccccc2F)C[C@@H](C(=O)OC)[C@H]1C(=O)OC)S(=O)(=O)c1ccc(C)cc1	none (no result: AHR activator, AI-2 QS modul)
Cc1c(C(=O)Nc2ccc(Br)cc2)cnn1C	AHR activator 120 | AHR act cf 136 | PXR act counter 23
O=c1[nH]c(Sc2ccc([N+](=O)[O-])cc2[N+](=O)[O-])nc2ccccc12	AHR activator 88 | AHR act cf inactive | PXR act counter 26
N#Cc1ccc(CNC(=O)N2CCOCC2)cc1	none
O=C(NC1CCCC1)C1c2ccccc2OCC(=O)N1CCc1c[nH]c2ccccc12 (stereo not drawn)	none (no result: AHR activator, AI-2 QS modul)
COc1ccccc1NC(=O)C(=N\O)/C(C)=N/O	AHR activator 88.7 | AHR act cf 115.7 | PXR act counter 25.2
c1ccc(-c2nnc3n2N=C(c2ccc4c(c2)OCO4)CS3)nc1	AHR activator 94 | AHR act cf inactive | PXR act counter 13
CCN1C(=O)CC(c2ccc(OC(C)C)cc2)C1=O (stereo not drawn)	none
Nc1n[nH]c(C2CC2)c1N=Nc1ccc(Cl)cc1	AHR activator 80.7 | AHR act cf 100.5 | PXR act counter inactive
Cc1cc(Nc2ccc(Br)c(C)c2)n2nc(C)nc2n1	AHR activator 84.8 | AHR act cf inactive | PXR act counter 12.2
[O-]/[N+](=C\c1ccncc1)c1ccc(Br)cc1	AHR activator 123 (no result: MsrA inhibitor) | AHR act cf 130 | PXR act counter 16
